Measurements published in PMC6221542 (Science Advances, 2018).

Experiments:
[1] = system: methylated H3K9 and H3K27 peptides; assay: Peptide microarray, chromodomain binding profile; parameters: species or system human; conditions: cluster 3 = H3K9 peptides with different PTMs
Outline: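 Array of 467 unmodified and modified peptides (desalted, mass-spectrometry checked) printed in triplicate spots on glass slides and probed with chromodomain proteins. Signal intensities converted to z scores per chromodomain using all its intensities: z = (x − mean)/SD. Hierarchical clustering grouped chromodomains into three categories and peptides into six clusters by binding preference.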

H4K20me1 = assay: Peptide microarray, chromodomain binding to H4K20me1; parameters: species or system human; conditions: no dsDNA in binding buffer
Outline: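 Custom array of 467 unmodified and modified peptides (synthesized, desalted, mass-spec checked), each spotted in triplicate on glass slides. Chromodomain proteins were bound to the printed array and analyzed by a previously described protocol. The CBX1 mutant chromodomain was instead screened on a commercial modified-histone peptide array.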

- interaction with H4K20me1 (in words) (H4K20me1): did not show interaction with this mark
B1: MS3L1: MS3L1 chromodomain, cloned sequence 29-94 (protein, UniProt Q8N5Y2 29-94, looked up, fragment)
chain: VLYDAKIVDVIVGKDEKGRKIPEYLIHFNGWNRSWDRWAAEDHVLRDTDENRRLQRKLARKAVARL
modifications: chromodomain
- interaction with peptide cluster 3 (in words) [1]: lacked significant interaction with cluster 3
